Assay outcomes: PubChem BioAssay, The Scripps Research Institute Molecular Screening Center
Shown are actives, neighbours in structure and some others; about 3.7% of the full set was active somewhere.
NS3 helicase inh: HCV NS3 helicase inhibition. 0.56% of 290,000 active. inhibition, % at 10.9 µM. NS3 helicase DNA unwinding, Cy5 molecular beacon fluorescence;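 active = inhibition above the mean of all tested compounds plus 3 SD, set per campaign, cut at about 35% in these data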;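 also: 0% = DMSO wells and 100% = thioflavine S control wells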
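Assay system – hepatitis C virus NS3 helicase domain fragment enzyme · Buffer or medium – MOPS pH 6.5, MgCl2, DTT, Tween20, BSA · Reagent – Cy5/quencher beacon DNA duplex and ATP to start · Compound – single 10.9 µM dose · Timing – 1 h at 25 °C · Technique – Cy5 beacon fluorescence read at start and 1 h · Measure – % inhibition of unwinding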
TAAR1 antagonist: antagonists of human TAAR1. Q96RJ0. CHO RD-HGA16 TAAR1, Fluo-8 calcium fluorescence, antagonist. inhibition, % at 3 µM. 1.5% of 360,000 active. AID 624466;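 active = inhibition above a per-plate cutoff, the mean inhibition of test compounds on that plate plus 3 SD, cut at about 49% in these data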;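 also: 0% = DMSO plus EC80 beta-PEA response and 100% = DMSO alone without agonist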
Target sequence (Q96RJ0 whole entry, looked up): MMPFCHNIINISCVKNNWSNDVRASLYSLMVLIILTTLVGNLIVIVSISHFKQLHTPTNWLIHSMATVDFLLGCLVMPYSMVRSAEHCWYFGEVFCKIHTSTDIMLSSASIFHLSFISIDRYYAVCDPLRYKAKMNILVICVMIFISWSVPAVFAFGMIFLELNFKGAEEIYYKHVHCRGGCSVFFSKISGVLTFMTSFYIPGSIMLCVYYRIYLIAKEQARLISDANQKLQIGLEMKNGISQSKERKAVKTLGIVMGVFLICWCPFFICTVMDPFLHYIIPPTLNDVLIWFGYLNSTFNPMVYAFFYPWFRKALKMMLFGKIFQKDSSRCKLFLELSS
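Test system – hTAAR1-expressing CHO RD-HGA16 cells, Gα16-coupled · Reagent – β-PEA at EC80 concentration, post-compound challenge · Compound dosing – 3 µM, single point · Timing – 140 s kinetic read after compound, 140 s after agonist · Detection – Fluo-8 intracellular calcium dye fluorescence, real-time kinetic reads · Control set – DMSO and EC80 PEA controls · Repeats – n of 1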
HCV core dimer: blocks dimerization of HCV core protein | TR-FRET GST/Flag-core106 dimerization, 1536-well | inhibition, % at 5 µM | 0.33% of 300,000 active;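 active = inhibition above the mean of all tested compounds plus 3 SD, set per screening campaign, cut at about 45% in these data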
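Test system: GST/Flag-tagged HCV core106 proteins; Medium: KF-containing HEPES buffer, pH 7.45, DTT, CHAPS, BSA; Times: compound-protein-antibody incubation 4 h at 22.5 °C; Detection: TR-FRET 671 and 617 nm emission; Benchmarks: wells lacking GST-core106 and wells with excess unlabelled core106.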
TAAR1 agonist: human TAAR1 agonism. 0.99% of 360,000 active. CHO RD-HGA16 TAAR1, Fluo-8 calcium fluorescence; vehicle wells 0%, saturating PEA agonist 100%. activation, % at 3 µM;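 active = activation above the mean activation of all test compounds in the run plus 3 SD, cut at about 38% in these data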
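Assay system – CHO-derived RD-HGA16 cells with stable Gα16 and human TAAR1 · Compound dosing – one-point dosing at 3 µM (nominal) · Incubation – 17-24 h seeding, 75 min 37 °C dye, 30 min RT · Measured by – kinetic Fluo-8 calcium fluorescence · Control set – DMSO vehicle as 0%, PEA at EC100 as 100% · Repeats – single well for each compound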
rCAG RNA binder: molecules binding r(CAG) RNA repeats; inhibition, % at 3 µM; 1.3% of 370,000 active; r(CAG) RNA repeat, TO-PRO-1 dye displacement fluorescence;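 active = inhibition above the plate cutoff, the mean of all test compounds on that plate plus 3 SD, cut at about 35% in these data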;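 also: 0% = DMSO alone and 100% = 100 µM mitoxantrone as full dye displacement; higher means more dye released from RNA so lower well fluorescence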
An asterisk follows results filed as active; . = no result given.

SMILES | NS3 helicase inh | TAAR1 antagonist | HCV core dimer | TAAR1 agonist | rCAG RNA binder
C=CC[C@@H](CC(=O)N(CCO)Cc1ccccc1)C(=O)N[C@H](COC(=O)[C@@H](CC=C)CC(=O)OC(C)(C)C)Cc1c[nH]c2ccccc12 | . | 60* | . | 12 | -7
COc1cccc(/C=C2\SC(=S)N(CCCC(=O)N(CCO)c3ccccc3)C2=O)c1 | -21 | 49* | 4 | 4 | 4
CC(=O)Nc1ccc(C(=O)Nc2ccc(S(=O)(=O)Nc3nccc(C)n3)cc2)cc1 | -1 | 4 | 5 | 0 | 4
O=C(c1ccc(CS(=O)(=O)c2ccc(Br)cc2)o1)N1CCN(c2ccc(F)cc2)CC1 | -18 | 52* | 4 | 3 | 1
CCn1c(=O)c(C(=O)Nc2nc3ccccc3[nH]2)c(O)c2ccccc21 | -18 | 93* | 1 | 15 | 9
COc1cc(/C=C/C(=O)O)cc(S(=O)(=O)Nc2ccc3cn[nH]c3c2)c1OC | . | 7 | . | 4 | 3
CCCc1cc2c(=O)c(-c3nc4ccccc4s3)c(COCC(=O)O)oc2cc1O | 22 | -10 | . | 0 | 55*
CC(C)(C)OC(=O)NCc1ccc(CNC(=O)c2nc[nH]c2C(=O)NCc2ccc(CNC(=O)OC(C)(C)C)cc2)cc1 | . | 43 | . | 8 | 3
CC(=NNC(=O)CSc1nnc(-c2ccccc2)n1-c1ccccc1)c1cccc([N+](=O)[O-])c1 | . | . | . | . | 2
CCOC(=O)[C@@]12CCCC3=C1N(CCC3)C(=O)[C@H]2CC(=O)NCCCCc1ccccc1 | . | . | . | . | -3
C/C(=N\Nc1nc(-c2cc(C)ccc2C)cs1)c1cc2ccccc2oc1=O | 20 | -10 | 57* | 0 | 14
CC(C)(C)OC(=O)N1CCC(C(=O)Nc2ccc(C(=O)NCCc3ccccc3)cc2)CC1 | . | 44 | . | 31 | -2
O=C(Nc1cccc(C(F)(F)F)c1)c1ccc(Cn2cc(Br)cn2)o1 | -13 | 54* | -4 | 57* | 4
C=CCN1C(=O)[C@@H](CC(=O)NCc2ccc(OC)c(OC)c2)[C@]2(C(=O)OCC)CCCCC/C=C/12 | . | . | . | . | 1
O=S1(=O)c2ccccc2N=NN1Cc1cc(Cl)cc(Cl)c1 | 13 | . | 46* | . | .
CCN(CC)CCNC(=O)c1ccc(NC(=O)c2ccc(COc3ccccc3)cc2)cc1 | -39 | 52* | . | 4 | -4
CCN1C(=O)/C(=C/c2ccc(N3CCCC3)cc2)NC1=S | 2 | 82* | -38 | 84* | 5
O=C(CSc1nnc(COc2ccccc2)n1-c1ccccc1)Nc1ccc2c(c1)OCCO2 | . | . | . | . | 4
O=c1cc(-c2ccccc2)oc2cc(O)ccc12 | . | -27 | . | 2 | 7
C=CCC[C@H](Cc1ccc(F)cc1)C(=O)OC[C@@H](NC(=O)[C@@H](CC=C)CC(=O)N[C@@H](CO)Cc1ccccc1)C(C)(C)C | . | 51* | . | 13 | -2
CCn1c(SCC(=O)Nc2ccccc2-c2ccccc2)nnc1-c1cnccn1 | . | . | . | . | 2
CCCCN1CCS(=O)(=O)N(Cc2cn(Cc3cccc(Cl)c3)nn2)C(C(=O)OC)C1 (stereo not drawn) | . | . | . | . | 0
Cn1nnnc1Sc1ncnc2scc(-c3ccccc3)c12 | 1 | -9 | 65* | -1 | 11
CCN(CC(=O)Nc1c(F)cccc1F)C(=O)/C=C/c1ccc2ccccc2n1 | . | -12 | 75* | 6 | 28
CCOc1ccccc1N1CCN(c2ncnc3scc(-c4ccc(OC)cc4)c23)CC1 | 14 | 7 | 14 | -1 | 3
SMILES | NS3 helicase inh | TAAR1 antagonist | HCV core dimer | TAAR1 agonist | rCAG RNA binder
N#Cc1cccc(CNCC(=O)N2CCC3(CC2)OCCO3)c1 | . | . | . | . | 0
CCN(CC)C(=O)c1ccc(C(CCOC(=O)Oc2ccccc2)c2ccc(OC)cc2)cc1 (stereo not drawn) | . | . | . | . | 4
CCN(C[C@H]1N[C@@](C)(C(=O)OC)[C@H]2C(=O)N(Cc3ccccc3)C(=O)[C@@H]12)C(=O)c1ccc(C(C)(C)C)cc1 | . | 51* | . | 11 | 0
COc1ccc(C(=O)Nc2oc(-c3ccccc3)c(-c3ccccc3)c2C#N)cc1 | -3 | 15 | 47* | 10 | 25
CCN1CC2([N+](=O)[O-])C=CC(=O)C([N+](=O)[O-])(C1)C2CC(=O)c1ccccc1 (stereo not drawn) | 9 | -17 | 54* | 2 | 26
Cc1cc(OCC(=O)OCC(=O)N2c3ccccc3NC(=O)C2(C)C)ccc1Cl | . | 70* | . | 8 | 13
CCC(C)c1ccc(C(C)NC(=S)NCc2ccc(F)cc2)cc1 (stereo not drawn) | -7 | 37 | 2 | 7 | -6
O=C(N/N=C\c1cn(-c2ccccc2)nc1-c1ccccc1)c1ccc2c(c1)OCO2 | 4 | 55* | 19 | 10 | 4
Cc1c(CCC(=O)NCCC(=O)O)c(=O)oc2cc3occ(-c4ccccc4)c3cc12 | 5 | -5 | 18 | -1 | 31
CCC(CC)c1nnc(NC(=O)Cc2c[nH]c3ccccc23)s1 | . | -13 | . | 33 | 4
COc1ccc(COc2ccccc2C(=O)NCc2ccccc2)cc1F | -14 | 71* | 9 | 10 | 1
Cc1cccc(N2CCN(C(=O)C3CCN(S(=O)(=O)c4cccc5nsnc45)CC3)CC2C)c1 (stereo not drawn) | -12 | 60* | 2 | 21 | 0
COc1ccc(-c2nn(-c3ccccc3)cc2/C=N/Nc2ccc(S(N)(=O)=O)cc2[N+](=O)[O-])cc1OC | 3 | 3 | 33 | 2 | 5
O=C(Nc1nc(-c2ccc(S(=O)(=O)N3CCCC3)cc2)cs1)C1COc2ccccc2O1 (stereo not drawn) | -10 | 57* | 39 | 23 | 16
O=C(Nc1nc(-c2cccs2)cs1)c1ccc(S(=O)(=O)N2CCCC2)cc1 | -1 | 29 | 9 | 5 | 9
CC(C)c1ccc2c(c1)CCC1C(C)(CN)CCCC21C (stereo not drawn) | -70 | 6 | -4 | 39* | 18
C=COC(=O)CSc1snc(SCC(=O)OC)c1C#N | 6 | -3 | 89* | 7 | 2
O=C(Nc1ccc(S(=O)(=O)N2CCCCC2)cc1)c1ccncc1 | 5 | 0 | -3 | 11 | -2
CCCCCCCCCCCCCCCC[n+]1ccc(/C=N/O)cc1 | -54 | 78* | -18 | 22 | 15
O=C(Nc1cccc(-n2cnnn2)c1)c1cccc(Cl)c1 | -1 | 11 | 2 | 17 | 3
COC(=O)[C@]12C[C@H](CC(=O)NCC3CCCCC3)C(=O)N(Cc3ccco3)C1=C[C@H](C(C)(C)C)O[C@@H]2C | . | . | . | . | -1
COC(=O)c1cc(-c2ccc(C)cc2)c(=O)n2c1CCC2 | . | . | . | . | 4
COc1ccc(S[C@]2(C(=O)N3CCOCC3)CC(=O)N(P(=O)(OC)OC)[C@@H]2c2ccc(OC)cc2)cc1 | . | . | . | . | 2
COc1ccc(Nc2nc(=O)c3cc([N+](=O)[O-])ccc3s2)cc1 | 6 | -8 | . | -2 | 1
CCOC(=O)N1CCN(C(=O)C[C@H]2C(=O)N(CCCOC)C3=CCCCC[C@]32C(=O)OC)CC1 | . | . | . | . | 3
COC(=O)[C@H](C(C)C)N(CCCc1cn(Cc2ccccc2)nn1)S(=O)(=O)c1ccccc1Br | . | . | . | . | 3
Cc1nc(C)c(C(=O)Nc2nc3c(C)cccc3s2)o1 | 26 | 0 | 54* | 5 | 19
COC(=O)c1cc(-c2cc3ccccc3s2)c(=O)n2c1CCC2 | . | . | . | . | 2
CCOC(=O)C1=C(C)OC(N)=C(C#N)C1c1ccsc1 (stereo not drawn) | 4 | . | 0 | . | .
COc1ccc2[nH]c(=O)c(CN(C3CCCCC3)C(c3nnnn3Cc3ccco3)C(C)C)cc2c1 (stereo not drawn) | 32 | . | 70* | . | .
